Experimental data collected from several papers.
Each line is one published result; the experiments were not run side by side. Values after ≈ are worked out from the molar mass of the structure shown.

SMILES | tested on | assay | system | conditions | endpoint | result
CCCCCCCC(=O)NP(=O)(O)O | Bacillus subtilis | microbial growth | ATCC23857 | – | MIC | > 200 µg/mL
CN[C@@H]1[C@H](O)[C@H](NC)[C@H]2O[C@@]3(O)C(=O)C[C@@H](C)O[C@H]3O[C@@H]2[C@H]1O | Proteus vulgaris | microbial growth, broth dilution | ATCC33420 | – | MIC | 50 µg/mL (≈ 150 µM)
O=C1CCc2ccc(O)c(c2)Oc2ccc(cc2)[C@H]2O[C@@H]2CO1 | – | tubulin polymerisation, inhibitor | – | – | IC50 | > 40 µM
COc1ccc(/C=C\c2cc(OC)c(OC)c(OC)c2)cc1 | – | tubulin polymerisation, inhibitor, absorbance | – | – | IC50 | 1.1 µM
Cc1ncc([N+](=O)[O-])n1CCO | Clostridium perfringens | microbial growth | – | – | MIC50 | 0.5 µg/mL (≈ 2.92 µM)
Cc1cc(N(CCO)CCO)ccc1C=O | CAKI-1 | cell growth or viability | – | – | IC50 | > 10 µg/mL
CN1C[C@H](C(=O)N[C@]2(C)O[C@@]3(O)[C@@H]4CCCN4C(=O)[C@H](Cc4ccccc4)N3C2=O)C=C2c3cccc4[nH]cc(c34)C[C@H]21 | WI-38 | cell growth or viability, MTT | – | 72 h | EC50 | 57 µM
OC(Cn1cncn1)(Cn1cncn1)c1ccc(F)cc1F | Cryptococcus neoformans | microbial growth, broth dilution | – | – | MIC | 3.12 µg/mL (≈ 10.2 µM)
O=[N+]([O-])c1ccc(C2=[N+]([O-])c3ccccc3N3CCN=C23)cc1 | Clostridium perfringens | microbial growth | – | – | MIC50 | ≤ 0.06 µg/mL
Cc1cccc(-n2ncc(Cl)c(Cl)c2=O)c1 | HCC827 | cell growth or viability, resazurin | – | 96 h | IC50 | 0.09 µM
O=C1CCc2ccc(O)c(c2)Oc2ccc(cc2)/C=C\CO1 | – | tubulin polymerisation, inhibitor | – | – | IC50 | > 40 µM
N.N.[Cl][Pt][Cl] | HCC827 | cell growth or viability, MTT | – | 72 h | IC50 | 3 µM
O=C(CCCCCCCCCCOc1ccccc1)NP(=O)(O)O | Bacillus subtilis | microbial growth | ATCC23857 | – | MIC | > 200 µg/mL
